Results taken from ChEMBL document CHEMBL5357082, “Identification and Optimization of Small Molecule Pyrazolopyrimidine TLR7 Agonists for Applications in Immuno-oncology” (ACS Med Chem Lett, 2024).
Active and inactive are the calls of the source. No cut-off for these calls is given here.

What was measured:
[1] = Metabolic stability in human liver microsomes assessed as compound remaining at 0.5 uM incubated for 10 mins in presence of NADPH by UV absorbance based assay; type: ADME, Microsome; details: read-out: Stability
[2] = target: Voltage-gated inwardly rectifying potassium channel KCNH2 (Homo sapiens, UniProt Q12809); experiment: Inhibition of hERG; type: toxicity
Toll-like receptor 8 = target: T1, Toll-like receptor 8 (Homo sapiens, UniProt Q9NR97); experiment: Agonist activity at human TLR8
T1 sequence (Q9NR97 whole entry): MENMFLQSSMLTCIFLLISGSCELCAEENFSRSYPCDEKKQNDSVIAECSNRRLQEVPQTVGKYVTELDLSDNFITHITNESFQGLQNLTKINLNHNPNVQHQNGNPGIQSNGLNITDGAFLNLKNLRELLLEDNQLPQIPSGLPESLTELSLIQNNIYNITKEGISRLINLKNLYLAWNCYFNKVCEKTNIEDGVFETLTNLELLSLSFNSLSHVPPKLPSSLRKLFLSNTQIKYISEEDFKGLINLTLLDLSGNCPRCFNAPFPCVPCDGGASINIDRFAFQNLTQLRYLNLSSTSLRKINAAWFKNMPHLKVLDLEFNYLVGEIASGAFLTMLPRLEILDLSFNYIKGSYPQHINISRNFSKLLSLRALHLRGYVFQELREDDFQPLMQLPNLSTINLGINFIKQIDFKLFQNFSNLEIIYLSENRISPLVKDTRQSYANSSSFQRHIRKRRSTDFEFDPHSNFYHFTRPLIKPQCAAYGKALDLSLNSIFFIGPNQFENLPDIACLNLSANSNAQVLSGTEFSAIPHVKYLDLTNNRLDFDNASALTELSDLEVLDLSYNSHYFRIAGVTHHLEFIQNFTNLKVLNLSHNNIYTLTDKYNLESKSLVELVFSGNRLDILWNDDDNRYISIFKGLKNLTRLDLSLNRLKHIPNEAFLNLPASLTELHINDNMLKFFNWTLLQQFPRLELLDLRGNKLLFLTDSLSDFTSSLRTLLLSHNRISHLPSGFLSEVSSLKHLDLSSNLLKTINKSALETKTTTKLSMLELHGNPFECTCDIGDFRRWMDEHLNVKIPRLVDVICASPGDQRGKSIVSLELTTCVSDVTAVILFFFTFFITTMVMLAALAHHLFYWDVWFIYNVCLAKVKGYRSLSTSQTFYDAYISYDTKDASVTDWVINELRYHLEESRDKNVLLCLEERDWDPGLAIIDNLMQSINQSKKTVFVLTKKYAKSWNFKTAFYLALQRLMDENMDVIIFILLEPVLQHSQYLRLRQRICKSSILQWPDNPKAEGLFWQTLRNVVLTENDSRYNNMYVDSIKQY

[3] = Drug concentration in nontumor bearing Balb/C mouse at 0.5 mg/kg measured after 5 mins; type: ADME, organism-based; details: in vivo, read-out: Drug uptake
[4] = AUClast in nontumor bearing Balb/C mouse at 0.5 mg/kg; type: ADME, organism-based; design: dose 0.5 mg/kg; details: in vivo
[5] = Clearance in nontumor bearing Balb/C mouse at 0.5 mg/kg; type: ADME, organism-based; details: in vivo
CT26 [6] = experiment: Antitumor activity against syngeneic mouse CT26 cells implanted in ip dosed Balb/cAnNHsd mouse assessed as tumor growth delay administered once a week for 4 weeks in presence of aPD1 antibody and measured twice weekly by digital caliper analysis; type: functional, organism-based; details: dose 0.5-2.5 mg/kg
Method in brief: (§1)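 Syngeneic CT-26 tumors in mice. The TLR7 agonist was given at 0.5 or 2.5 mg/kg weekly for 4 doses (QWx4). It was combined with anti-PD1 antibody at 10 mg/kg IP, every 4 days for 7 doses (Q4Dx7). Tumor growth was followed, including 27 days after compound dosing stopped.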

CT26 [7] = experiment: Antitumor activity against syngeneic mouse CT26 cells implanted in Balb/cAnNHsd mouse assessed as complete tumor regression with no relapse at 2.5 mg/kg, ip administered once a week for 4 weeks in presence of aPD1 antibody and measured twice weekly by digital caliper analysis; type: functional, organism-based; method in brief: as §1
[8] = Cytotoxicity against PHA-activated T-cells (unknown origin) assessed as inhibition of IL-2 induced cell proliferation measured after 72 hrs by MTS assay; type: toxicity, cell-based
Cytochrome P450 2C19 = Cytochrome P450 2C19 (Homo sapiens, UniProt P33261); experiment: Inhibition of CYP2C19 (unknown origin); type: ADME
Cytochrome P450 3A4 [9] = target: T2, Cytochrome P450 3A4 (Homo sapiens, UniProt P08684); experiment: Inhibition of CYP3A4 (unknown origin) using BFC as substrate; type: ADME
Cytochrome P450 2C8 = target: T3, Cytochrome P450 2C8 (Homo sapiens, UniProt P10632); experiment: Inhibition of CYP2C8 (unknown origin); type: ADME
T3 sequence (P10632 whole entry): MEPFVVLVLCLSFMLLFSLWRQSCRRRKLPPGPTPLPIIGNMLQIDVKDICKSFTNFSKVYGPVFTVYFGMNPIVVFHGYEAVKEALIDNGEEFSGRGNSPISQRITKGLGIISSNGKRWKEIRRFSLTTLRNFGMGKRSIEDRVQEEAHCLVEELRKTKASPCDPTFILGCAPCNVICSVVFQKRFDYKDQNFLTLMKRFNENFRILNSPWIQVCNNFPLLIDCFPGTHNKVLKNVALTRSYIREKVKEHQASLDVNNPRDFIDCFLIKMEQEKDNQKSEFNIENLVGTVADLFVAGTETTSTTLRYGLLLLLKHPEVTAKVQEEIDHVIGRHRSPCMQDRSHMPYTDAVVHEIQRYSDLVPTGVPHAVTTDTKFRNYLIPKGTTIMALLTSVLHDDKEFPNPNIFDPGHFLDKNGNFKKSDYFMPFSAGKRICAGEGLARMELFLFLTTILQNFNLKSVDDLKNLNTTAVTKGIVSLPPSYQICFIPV

Cytochrome P450 3A4 [10] = target: T2, Cytochrome P450 3A4; experiment: Inhibition of CYP3A4 (unknown origin) using BFC as substrate preincubated with compound followed by substrate addition at 5 mins; type: ADME

T2 sequence (P08684 whole entry): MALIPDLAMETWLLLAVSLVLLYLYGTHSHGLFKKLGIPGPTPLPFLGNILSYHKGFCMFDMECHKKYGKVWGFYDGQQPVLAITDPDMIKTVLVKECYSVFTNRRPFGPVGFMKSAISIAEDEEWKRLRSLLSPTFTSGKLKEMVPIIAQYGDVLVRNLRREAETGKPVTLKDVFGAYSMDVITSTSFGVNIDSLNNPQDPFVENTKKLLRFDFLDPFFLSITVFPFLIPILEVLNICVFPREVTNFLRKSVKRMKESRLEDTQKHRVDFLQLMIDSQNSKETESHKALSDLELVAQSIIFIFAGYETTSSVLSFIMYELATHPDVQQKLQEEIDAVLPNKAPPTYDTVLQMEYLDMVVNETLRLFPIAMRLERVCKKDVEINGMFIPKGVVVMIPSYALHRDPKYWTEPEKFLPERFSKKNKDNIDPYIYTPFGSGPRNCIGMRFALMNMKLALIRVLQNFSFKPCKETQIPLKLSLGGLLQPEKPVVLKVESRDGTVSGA
Chain of Cytochrome P450 2C19 (P33261 whole entry): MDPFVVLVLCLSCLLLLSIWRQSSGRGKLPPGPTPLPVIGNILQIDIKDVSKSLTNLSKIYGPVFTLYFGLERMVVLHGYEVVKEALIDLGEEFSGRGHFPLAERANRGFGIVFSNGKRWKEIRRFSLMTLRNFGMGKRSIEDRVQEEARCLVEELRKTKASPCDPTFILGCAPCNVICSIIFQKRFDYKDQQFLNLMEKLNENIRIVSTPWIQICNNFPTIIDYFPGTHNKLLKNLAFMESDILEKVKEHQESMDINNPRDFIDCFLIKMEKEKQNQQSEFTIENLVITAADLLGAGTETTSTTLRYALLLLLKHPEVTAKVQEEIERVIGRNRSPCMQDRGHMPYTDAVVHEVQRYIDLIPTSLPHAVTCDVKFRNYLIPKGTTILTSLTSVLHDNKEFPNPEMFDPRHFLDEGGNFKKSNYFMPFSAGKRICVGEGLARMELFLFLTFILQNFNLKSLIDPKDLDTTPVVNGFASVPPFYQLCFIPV
Chain of Voltage-gated inwardly rectifying potassium channel KCNH2 (Q12809 whole entry): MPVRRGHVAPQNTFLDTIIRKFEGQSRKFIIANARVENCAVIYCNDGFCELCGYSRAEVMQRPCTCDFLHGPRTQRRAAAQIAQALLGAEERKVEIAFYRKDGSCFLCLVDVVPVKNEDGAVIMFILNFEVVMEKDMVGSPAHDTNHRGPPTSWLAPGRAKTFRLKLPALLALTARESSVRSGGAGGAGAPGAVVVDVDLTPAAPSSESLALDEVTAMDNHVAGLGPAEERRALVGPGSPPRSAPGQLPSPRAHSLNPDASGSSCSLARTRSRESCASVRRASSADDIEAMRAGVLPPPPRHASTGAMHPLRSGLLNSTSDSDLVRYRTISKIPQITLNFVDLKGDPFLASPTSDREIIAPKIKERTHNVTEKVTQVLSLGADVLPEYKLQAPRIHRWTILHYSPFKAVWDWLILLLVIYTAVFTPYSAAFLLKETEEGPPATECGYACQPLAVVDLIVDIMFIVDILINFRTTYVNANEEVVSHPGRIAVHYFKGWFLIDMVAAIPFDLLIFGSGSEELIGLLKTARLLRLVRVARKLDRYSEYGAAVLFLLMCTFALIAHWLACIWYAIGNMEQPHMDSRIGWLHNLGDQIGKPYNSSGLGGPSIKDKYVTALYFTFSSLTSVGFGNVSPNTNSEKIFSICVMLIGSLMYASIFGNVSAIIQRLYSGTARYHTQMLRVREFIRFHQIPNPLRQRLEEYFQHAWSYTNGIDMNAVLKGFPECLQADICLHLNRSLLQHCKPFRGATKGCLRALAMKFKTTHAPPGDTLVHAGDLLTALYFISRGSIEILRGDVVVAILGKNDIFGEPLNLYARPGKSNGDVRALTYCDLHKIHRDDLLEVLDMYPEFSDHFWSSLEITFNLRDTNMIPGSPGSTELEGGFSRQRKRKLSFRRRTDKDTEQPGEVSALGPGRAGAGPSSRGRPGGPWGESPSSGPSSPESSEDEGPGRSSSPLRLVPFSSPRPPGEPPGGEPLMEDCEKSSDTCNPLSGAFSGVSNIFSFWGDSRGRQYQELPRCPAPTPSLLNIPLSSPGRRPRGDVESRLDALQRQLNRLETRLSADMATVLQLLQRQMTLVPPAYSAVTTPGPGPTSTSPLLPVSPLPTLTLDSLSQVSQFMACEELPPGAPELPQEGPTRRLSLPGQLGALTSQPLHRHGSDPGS

remaining at 10 min, 0.5 µM [1]: 86%
EC50 (Toll-like receptor 8): > 5 µM
concentration at 5 min [3]: 266 nM
AUC(0-t) [4]: 0.655 µM·h
clearance [5]: 22 mL/min/kg
IC50 (Cytochrome P450 2C19): > 20 µM
IC50 (Cytochrome P450 3A4 [9]): > 20 µM
IC50 (Cytochrome P450 2C8): > 20 µM
IC50 (Cytochrome P450 3A4 [10]): > 20 µM
Compound: CCC[C@@H](CCO)Nc1nc(N)nc2cnn(Cc3ncc(C4CCN(C5CCOCC5)CC4)cc3OC)c12
IC50 [2]: > 50 µM
Activity (CT26 [6]): Active
Activity (CT26 [7]): Active
IC50 at 72 h [8]: > 25 µM
